For 5 molecules, Activity and MIC results are on record in ChEMBL document CHEMBL1153795, “Aromatic cyclic peroxides and related keto-compounds from the Plakortis sp. component of a sponge consortium” (2009).

Converted amounts (≈) assume the structure as drawn. The source made the active and inactive calls. No cut-off for these calls is given here.

One test deals with Candida albicans. The test is described as follows: Antifungal activity against Candida albicans after 24 hrs by broth macridilution method. The class given is functional, organism-based.
The next test has as its system Escherichia coli. As to the kind of experiment: Antibacterial activity against Escherichia coli after 24 hrs by broth macridilution method. In kind it is functional, organism-based. The essentials: (§1)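 Broth macrodilution in LB medium (10 g/L Bactotryptone, 5 g/L Bactoyeast, 10 g/L NaCl, pH 7.5). Inoculum was set to 0.5 McFarland (2 × 10^8 cfu/mL) at 530 nm, then diluted 1:4000 to 50 000 cfu/mL. Tubes held eleven 2-fold dilutions (512–[…] µg/mL final) and were incubated 24 h at 37 °C. MIC90 was taken as the lowest concentration with no visible growth.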

In another test the test system is Staphylococcus aureus. As to the kind of experiment: Antibacterial activity against Staphylococcus aureus after 24 hrs by broth macridilution method. The class given is functional. The essentials:
as §1

In the case of `COC(=O)C[C@]1(O)OO[C@@](C)(C/C(C)=C/C=C/Cc2ccccc2)C[C@H]1C`, the outcome with Candida albicans and with Escherichia coli was inactive.

As for `CC(=O)CC(C)CCCCCCCCc1ccccc1` (stereo unspecified), the result with Candida albicans and in the test on Escherichia coli was inactive.

With `CC(CCCCCCCCc1ccccc1)C[C@@]1(C)C[C@@H](C)[C@@](C)(O)OO1` (stereo partly specified), the outcome with Candida albicans and in the test on Escherichia coli was inactive. The molecule also displayed a minimum inhibitory concentration (MIC) against Staphylococcus aureus of 64 mg/L (≈ 170 µM).

In the case of `CC(=O)CC(C)CCCCCC/C=C/c1ccccc1` (stereo unspecified), the outcome in the test with Candida albicans and with Escherichia coli was inactive.

With `CC(CCCCCC/C=C/c1ccccc1)C[C@@]1(C)C[C@@H](C)[C@@](C)(O)OO1` (stereo partly specified), the outcome in the test with Candida albicans and in the test with Escherichia coli was inactive.
